Data reported in ChEMBL document CHEMBL4033616, “Identification of spirobisnaphthalene derivatives with anti-tumor activities from the endophytic fungus Rhytidhysteron rufulum AS21B” (Bioorg Med Chem, 2017).

What was measured:
NCI-H1975 = experiment: Cytotoxicity against human NCI-H1975 cells assessed as decrease in cell viability after 72 hrs by CellTiter-Glo assay; type: functional, cell-based; details: NCI-H1975, 72 h
Summary of the method: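 NSCLC H1975 cells grown to exponential phase in RPMI 1640 with 10% (v/v) fetal calf serum, humidified 5% CO2. Seeded cells were exposed to compounds at the indicated concentrations for 72 h at 37 °C. Viability was read as the ATP level in living cells (CellTiter-Glo).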

Ramos = experiment: Cytotoxicity against human Ramos cells assessed as decrease in cell viability after 24 hrs by CellTiter-Glo assay; type: functional, cell-based
Summary of the method: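 Human lymphoma Ramos cells, expanded to exponential growth in RPMI 1640 plus 10% (v/v) fetal calf serum under humidified 5% CO2. Seeded cells were treated with compounds at the indicated concentrations, 37 °C, 24 h. Viability was measured from the cellular ATP level with the CellTiter-Glo kit.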

Structure (SMILES) | IC50 (NCI-H1975) [µM] | IC50 (Ramos) [µM]
CO[C@@H]1CC(=O)C2=CCCC3(Oc4cccc5cccc(c45)O3)[C@@H]2[C@@H]1O | 10.2 | 0.461
O=C1C=C[C@@H](O)[C@@H]2C1=CCCC21Oc2cccc3cccc(c23)O1 | 1.17 | 0.048
O=C1C2=CCCC3(Oc4cccc5cccc(c45)O3)[C@@H]2[C@H](O)[C@@H]2O[C@H]12 | 7.3 | 18
O=C1C=C[C@]2(Oc3cccc4c(O)ccc(c34)O2)c2ccccc21 | > 100 | 15
O=C1CC[C@]23Oc4ccc(O)c5c4[C@@](C=CC5=O)(Oc4cccc1c42)O3 | > 100 | 82.9
CC(=O)O[C@@H]1C=CC(=O)C2=CCCC3(Oc4cccc5cccc(c45)O3)[C@@H]21 | 0.252 | 0.018
CO[C@H]1CCC2(Oc3cccc4cccc(c34)O2)C2=C1C(=O)C=CC2=O | > 100 | 31.7
O[C@H]1[C@@H]2[C@H]([C@@H](O)CCC23Oc2cccc4cccc(c24)O3)[C@@H](O)C[C@@H]1O | > 100 | > 100
Oc1cccc2c1[C@@H](O)CCC21Oc2cccc3cccc(c23)O1 | > 100 | > 100
O=C1CCC(O)c2cccc(O)c21 (stereo unspecified) [4,8-DIHYDROXY-1-TETRALONE] | 50 | 23.1
CN(C)C/C=C/C(=O)Nc1cc2c(Nc3ccc(F)c(Cl)c3)ncnc2cc1O[C@H]1CCOC1 [AFATINIB] | 1.97 | –
C=CC(=O)N1CCC[C@@H](n2nc(-c3ccc(Oc4ccccc4)cc3)c3c(N)ncnc32)C1 [IBRUTINIB] | – | 28.7
O=C1CCC2(Oc3cccc4cccc(c34)O2)c2cccc(O)c21 [PALMARUMYCIN CP2] | > 100 | 18
O=C1CCC2(Oc3cccc4cccc(c34)O2)c2c(O)ccc(O)c21 [PALMARUMYCIN CP17] | > 100 | 33.1
